Results reported in ChEMBL document CHEMBL3627648, “Synthesis and biochemical evaluation of benzoylbenzophenone thiosemicarbazone analogues as potent and selective inhibitors of cathepsin L” (Bioorg Med Chem, 2015).
The source made the active and inactive calls. No cut-off for these calls is given here.

Key:
Procathepsin L [1] = target: T1, Procathepsin L (Homo sapiens, UniProt P07711); experiment: Inhibition of human liver cathepsin L using Z-FR-AMC as substrate measured every 15 sec for 5 mins by fluorescence assay
Target sequence in this assay (P07711 whole entry): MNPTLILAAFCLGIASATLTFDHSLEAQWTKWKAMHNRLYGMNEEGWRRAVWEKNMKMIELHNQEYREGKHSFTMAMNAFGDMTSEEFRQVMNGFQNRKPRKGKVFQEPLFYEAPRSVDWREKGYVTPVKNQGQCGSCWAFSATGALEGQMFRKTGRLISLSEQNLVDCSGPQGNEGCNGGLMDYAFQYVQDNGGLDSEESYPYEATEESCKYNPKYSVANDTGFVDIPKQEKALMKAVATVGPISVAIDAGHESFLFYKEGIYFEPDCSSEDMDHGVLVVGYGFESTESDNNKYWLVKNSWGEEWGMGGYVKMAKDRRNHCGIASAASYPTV

Cathepsin B = Cathepsin B (Homo sapiens, UniProt P07858); experiment: Inhibition of human liver cathepsin B using Z-RR-AMC as substrate after 5 mins by fluorescence assay
Summary of the method: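 Human liver cathepsin B (1 nM) was pre-incubated 5 min at 37 °C with inhibitor (final 10 µM to 10 pM). Substrate was 60 µM Z-RR-AMC in 120 mM sodium potassium phosphate pH 6.0 with 1 mM EDTA, 3 mM DTT, 0.01% Brij 35 and 2% DMSO. AMC fluorescence (ex 355/em 460 nm) was read for 5 min at 37 °C.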

MDA-MB-231 [2] = experiment: Antiinvasive activity in human MDA-MB-231 cells at 10 uM after 24 hrs by inverted microscopic analysis; assay type: functional; details: MDA-MB-231, 24 h
Summary of the method: (§1)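 MDA-MB-231 cells at 80% confluence, 50,000 per Matrigel-coated insert (8 µm PET membrane) in DMEM with 10 or 25 µM compound and 2% DMSO. The lower chamber held DMEM with 10% FBS as chemoattractant. After 24 h at 37 °C in 5% CO2, invaded cells were methanol-fixed, Diff-stained and counted by hand in ten fields at 40x. Values were normalised to the 2% DMSO vehicle; triplicate.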

HUVEC = experiment: Cytotoxicity against HUVEC cells after 48 hrs by SRB assay; assay type: cell-based; details: human
Summary of the method: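 SRB growth assay: HUVECs (pooled donors, passage ≤5) plated at 9,000 cells/well for 24 h, then exposed to ten-fold serial dilutions for 48 h. Cells were TCA-fixed and stained with 0.4% SRB, and absorbance read at 540 nm normalised to 630 nm.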

MDA-MB-231 [3] = experiment: Antimigrative activity in human MDA-MB-231 cells at 25 uM after 24 hrs by inverted microscopic analysis; assay type: functional; details: MDA-MB-231, 24 h
Summary of the method: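 Transwell migration of MDA-MB-231 cells, run as for invasion but on 8 µm pore inserts without Matrigel. Each insert held 50,000 cells in DMEM with 25 µM compound and 2% DMSO, with 10% FBS DMEM below. After 24 h at 37 °C, cells were fixed, stained and counted by microscope. Values were normalised to the DMSO vehicle; triplicate.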

[4] = Antiinvasive activity in human PC3-ML cells at 5 uM after 24 hrs by microscopic analysis; assay type: functional
Summary of the method: (§2)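 PC-3ML cells, a metastatic PC-3 subline, were seeded in serum-free medium into Matrigel-coated invasion inserts, with 10% FBS medium in the bottom chamber. At 24 h, cells that reached the membrane underside were stained and counted by microscope. Mean and standard error come from 3-5 independent experiments.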

[5] = Antiinvasive activity in human PC3-ML cells at 1 uM after 24 hrs by microscopic analysis; assay type: functional; summary of the method: as §2
MDA-MB-231 [6] = experiment: Antiinvasive activity in human MDA-MB-231 cells at 25 uM after 24 hrs by inverted microscopic analysis; assay type: functional; details: for inhibition at 25 µM: MDA-MB-231, 24 h; summary of the method: as §1
[7] = Antiinvasive activity in human PC3-ML cells at 10 uM after 24 hrs by microscopic analysis; assay type: functional; summary of the method: as §2
[8] = Antiinvasive activity in human PC3-ML cells at 25 uM after 24 hrs by microscopic analysis; assay type: functional; summary of the method: as §2
Mus musculus = experiment: Toxicity in C3H mouse derived mammary cancer cells implanted CDF1 mouse assessed as drug tolerability at 20 mg/kg, ip administered 5 consecutive days starting either on day of tumor implantation or when tumors reached 200 mm'3; assay type: organism-based, Cancer cell lines; details: in vivo
[9] = Antitumor activity against C3H mouse derived mammary cancer cells implanted in CDF1 mouse assessed as time taken for tumors to reach 500 mm'3 at 20 mg/kg, ip administered 5 consecutive days starting either on day of tumor implantation or when tumors reached 200 mm'3 (reference value: 20.1 +/- 0.6 days); assay type: functional, Cancer cell lines
Summary of the method: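 Female CDF1 mice, 10-14 weeks old, had minced C3H mammary carcinoma tissue (5-10 µl) implanted in the right rear foot. Dosing was 20 mg/kg i.p. at 0.02 ml/g, dissolved in Tween80 and diluted to 10% with saline, given daily for 5 days. Tumour volume was followed daily to find days to reach 500 mm3. Groups had 5-8 mice; mean ±1 S.E.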

Procathepsin L [10] = target: T1, Procathepsin L; experiment: Inhibition of human liver cathepsin L using Z-FR-AMC as substrate at 10000 nM measured every 15 sec for 5 mins by fluorescence assay
Summary of the method: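 Human liver cathepsin L (1 nM) was pre-incubated 5 min at 25 °C with 10 µM inhibitor or vehicle. Substrate was 50 µM Z-FR-AMC in 100 mM NaOAc pH 5.5 with 1 mM EDTA, 3 mM DTT, 0.01% Brij 35 and 2% DMSO.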
Target sequence in this assay (P07711 114-333 limits assumed): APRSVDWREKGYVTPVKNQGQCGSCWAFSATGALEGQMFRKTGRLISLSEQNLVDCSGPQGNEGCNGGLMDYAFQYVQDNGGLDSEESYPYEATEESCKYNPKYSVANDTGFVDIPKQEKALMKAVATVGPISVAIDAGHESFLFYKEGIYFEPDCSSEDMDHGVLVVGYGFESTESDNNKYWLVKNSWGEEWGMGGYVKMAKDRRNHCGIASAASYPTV

Compound | IC50 (Procathepsin L [1]) | IC50 (Cathepsin B) | GI50 (HUVEC) | further results
CC(C)Oc1ccc(C(=O)c2cccc(/C(=N/NC(N)=S)c3ccc(OC(C)C)cc3)c2)cc1 | > 10 µM | > 10 µM | – | –
NC(=S)N/N=C(\c1ccc(F)cc1)c1cccc(C(=O)c2ccc(F)cc2)c1 | 0.0144 µM | > 10 µM | > 126 µM | inhibition at 10 µM (MDA-MB-231 [2]): 15%; inhibition at 25 µM (MDA-MB-231 [3]): > 50%; inhibition at 5 µM [4]: 92%; inhibition at 1 µM [5]: 59%; inhibition at 25 µM (MDA-MB-231 [6]): 60%
CC(C)C[C@H](NC(=O)[C@@H]1O[C@H]1C(=O)O)C(=O)NCCCCN=C(N)N | – | – | – | inhibition at 10 µM (MDA-MB-231 [2]): 60%
NC(=S)N/N=C(\c1ccc(O)cc1)c1cccc(C(=O)c2ccc(O)cc2)c1 | 0.34 µM | > 10 µM | – | –
NC(=S)N/N=C(\c1cccc(Br)c1)c1cc(Br)cc(C(=O)c2cccc(Br)c2)c1 | 10.3 µM | > 10 µM | – | –
NC(=S)N/N=C(\c1cc(Br)cc(C(=O)c2ccccc2F)c1)c1ccccc1F | 0.00812 µM | > 10 µM | > 85.9 µM | inhibition at 10 µM (MDA-MB-231 [2]): 70%; inhibition at 25 µM (MDA-MB-231 [3]): > 50%; inhibition (MDA-MB-231 [6]): Active
NC(=S)N/N=C(\c1ccccc1)c1cccc(C(O)c2ccccc2)c1 (stereo not given) | 0.0238 µM | > 10 µM | – | –
NC(=S)N/N=C(\c1ccccc1)c1cccc(C(=O)c2ccccc2)c1 | 0.00985 µM | > 10 µM | 53.3 µM | inhibition at 10 µM [7]: 37%; inhibition at 25 µM [8]: 53%; inhibition at 25 µM (MDA-MB-231 [3]): 80%; Activity (Mus musculus): Non-toxic; Time [9]: 22.1 days; inhibition at 25 µM (MDA-MB-231 [6]): 30%
NC(=S)N/N=C(\c1cccc(Br)c1)c1cc(O)cc(C(=O)c2cccc(Br)c2)c1 | 10 µM | > 10 µM | – | inhibition (Procathepsin L [10]): 56.9%
NC(=S)N/N=C(\c1ccc(Br)cc1)c1cccc(/C(=N/NC(N)=S)c2ccc(Br)cc2)c1 | > 10 µM | > 10 µM | – | –
COc1cccc2c1C(=O)c1c(O)c3c(c(O)c1C2=O)C[C@@](O)(C(=O)CO)C[C@@H]3O[C@H]1C[C@H](N)[C@H](O)[C@H](C)O1 [DOXORUBICIN] | – | – | 0.0268 µM | –
NC(=S)N/N=C(\c1cccc(O)c1)c1cc(Br)cc(C(=O)c2cccc(O)c2)c1 | 0.0716 µM | > 10 µM | 13.3 µM | –
NC(=S)N/N=C(\c1ccc(Br)cc1)c1cccc(C(=O)c2ccc(Br)cc2)c1 | 1.52 µM | > 10 µM | – | –
NC(=S)N/N=C(\c1ccccc1)c1cc(C(=O)c2ccccc2)cc(C(=O)c2ccccc2)c1 | 0.056 µM | > 10 µM | – | –
Cc1cccc(C(=O)c2cccc(/C(=N/NC(N)=S)c3cccc(C)c3)c2)c1 | 0.654 µM | > 10 µM | – | –
CC(=O)O[C@H]1C(=O)[C@@]2(C)[C@H]([C@H](OC(=O)c3ccccc3)[C@]3(O)C[C@H](OC(=O)[C@H](O)[C@@H](NC(=O)c4ccccc4)c4ccccc4)C(C)=C1C3(C)C)[C@]1(OC(C)=O)CO[C@@H]1C[C@@H]2O [PACLITAXEL] | – | – | 0.00148 µM | –
COc1ccc(C(=O)c2cccc(/C(=N/NC(N)=S)c3ccc(OC)cc3)c2)cc1 | 5.12 µM | > 10 µM | – | –
